Measured values as given in ChEMBL document CHEMBL5154854, “Identification of a Vitamin-D Receptor Antagonist, MeTC7, which Inhibits the Growth of Xenograft and Transgenic Tumors In Vivo” (J Med Chem, 2022).

Molecular target: T1, Vitamin D3 receptor (Homo sapiens) (UniProt P11473)
T1 sequence (whole entry): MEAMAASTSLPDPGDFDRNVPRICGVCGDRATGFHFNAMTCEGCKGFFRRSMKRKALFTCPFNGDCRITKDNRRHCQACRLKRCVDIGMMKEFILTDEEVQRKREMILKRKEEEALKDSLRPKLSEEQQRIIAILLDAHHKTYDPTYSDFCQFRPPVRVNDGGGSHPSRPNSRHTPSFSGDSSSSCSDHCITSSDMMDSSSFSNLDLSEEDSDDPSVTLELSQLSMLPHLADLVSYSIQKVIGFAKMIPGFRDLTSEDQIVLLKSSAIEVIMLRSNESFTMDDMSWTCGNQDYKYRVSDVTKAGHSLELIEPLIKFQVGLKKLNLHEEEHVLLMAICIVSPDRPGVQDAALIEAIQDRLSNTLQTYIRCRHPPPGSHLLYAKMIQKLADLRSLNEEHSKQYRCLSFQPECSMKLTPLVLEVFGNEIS
Assay: Antagonist activity at VDR LBD (unknown origin) using Alexa Fluor 647-labeled SRC2-3 as substrate incubated for 2 hrs in presence of calcitriol by fluorescence polarization assay
How it was run: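 VDR-LBD (0.1 μM) with Alexa Fluor 647-labelled SRC2-3 (17.5 nM) and 10 nM 1,25(OH)2D3 in 25 mM PIPES, 50 mM NaCl, 0.01% NP-40, pH 6.75. Compounds were serially diluted 1:2 from 10 mM DMSO stocks and incubated 2 h. Polarization was read at 635/685 nm. Three independent experiments in quadruplicate; IC50 by variable-slope nonlinear regression.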

- Activity: > 100 µM
Structure (SMILES): CC(C)CCC[C@@H](C)[C@H]1CC[C@@H]2[C@]1(C)CCC1[C@]23C=C[C@]2(C[C@@H](O)CC[C@]12C)n1c(=O)n(C)c(=O)n13 (stereo partly specified)
